“And” between values parts separate entries of the source, which are not always exact repeats. Equal values may be shown once. Marks after values point to notes of the source that are not given here.
Experiments:
farnesyl transferase = conditions: correlative studies in patients; ref [6]–[8]; cited from earlier work
advanced cancer = conditions: 5-day, every 12 hour dosing; highest dose level 1300 mg twice daily for five days; ref [4]; cited from earlier work
[1] = test system: patients with acute myeloid leukemia (AML); test: Phase 1 dose escalation, week-on week-off oral tipifarnib: toxicity, DLT and MTD; format: in vivo, human
How it was run: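 Adult patients with AML (M3 excluded) received oral test compound twice daily on days 1–7 and 15–21 of 28-day cycles in 3+3 cohorts. AEs were graded by NCI CTCAE v3.0 from clinic review and patient diaries. DLT was any possibly drug-related […] nonhematologic toxicity (excluding palliated GI events and corrected electrolytes), or non-reversible grade 4 hematologic toxicity without blasts. MTD was ≤1 of 6 with DLT in cycle 1.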

MDS = conditions: above 400 mg bid, 21-day bid dosing; ref [6]; cited from earlier work
solid tumor = conditions: 900 mg bid dose level, week-on, week-off; ref [7]; cited from earlier work
[2] = Plasma pharmacokinetics of tipifarnib, LCMS/MS, non-compartmental analysis; format: in vivo, human
[3] = 1200 mg bid, Subsequent courses
[4] = AUC12h Day 5 / AUC12h Day 1, 1400 mg bid
[5] = Day 1, 1200 mg, plasma, individual subjects 4-10
[6] = Day 1, 1400 mg, plasma, individual subjects 1-3
[7] = Day 5, 1200 mg bid, plasma, individual subjects 4-10

In the case of Cn1cncc1[C@@](N)(c1ccc(Cl)cc1)c1ccc2c(c1)c(-c1cccc(Cl)c1)cc(=O)n2C [tipifarnib, Tipifarnib], the “duration of farnesyl transferase inhibition after administration” value (farnesyl transferase) is given as “seven days”, the “protocol-defined maximum tolerated dose (MTD)” value (advanced cancer) is given as “not achieved” and the “# DLTs” value ([1]; 400 mg bid) is given as 1. The DLT descriptions ([1]; 400 mg bid) was “hepatic”, the “# DLTs” value ([1]; 1200 mg bid) was 1 and the DLT descriptions ([1]; 1200 mg bid) was “renal”. For the same compound, the “ALT, SGPT toxicity, Grade 2” value ([1]; 1200 mg bid, Course 1) was 2, the “Anorexia, Grade 2” value ([1]; 1200 mg bid, Course 1) was 2 and the “Bilirubin toxicity, Grade 2” value ([1]; 1200 mg bid, Course 1) was 2. For the same compound, the “Creatinine toxicity, Grade 2” value ([1]; 1200 mg bid, Course 1) was 2, the “Creatinine toxicity, Grade 3” value ([1]; 1200 mg bid, Course 1) was 1 and the “Dehydration, Grade 2” value ([1]; 1200 mg bid, Course 1) was 1. The “Fatigue, Grade 2” value ([1]; 1200 mg bid, Course 1) was 3, the “Hypoalbuminemia, Grade 2” value ([1]; 1200 mg bid, Course 1) was 2 and the “Nausea, Grade 2” value ([1]; 1200 mg bid, Course 1) was 1. For the same compound, the “Nausea, Grade 3” value ([1]; 1200 mg bid, Course 1) was 1, the “Rash / desquamination, Grade 2” value ([1]; 1200 mg bid, Course 1) was 1 and the “Vomiting, Grade 2” value ([1]; 1200 mg bid, Course 1) was 2. For the same compound, the “ALT, SGPT toxicity, Grade 3” value [1, 3] was 1, the “AST, SGOT toxicity, Grade 2” value [1, 3] was 1 and the “Anorexia, Grade 2” value [1, 3] was 1. The “Ataxia, Grade 3” value [1, 3] was 1, the “Bilirubin toxicity, Grade 2” value [1, 3] was 1 and the “Constipation, Grade 2” value [1, 3] was 1. For the same compound, the “Creatinine toxicity, Grade 2” value [1, 3] was 3, the “Fatigue, Grade 3” value [1, 3] was 2 and the “Febrile neutropenia, Grade 3” value [1, 3] was 1. The “Hyperglycemia, Grade 2” value [1, 3] was 2, the “Hypoalbuminemia, Grade 2” value [1, 3] was 2 and the “Nausea, Grade 2” value [1, 3] was 2. For the same compound, the “Restless leg syndrome, Grade 2” value [1, 3] was 1, the “Syncope (fainting), Grade 3” value [1, 3] was 1 and the “Vomiting, Grade 2” value [1, 3] was 2. The “Weight loss, Grade 2” value [1, 3] was 1, the “# DLTs” value ([1]; 1400 mg bid) was 2 and the DLT descriptions ([1]; 1400 mg bid) was “renal”. For the same compound, the “# DLTs” value ([1]; 1600 mg bid) was 2 ^*, the DLT descriptions ([1]; 1600 mg bid) was “hepatic, renal ^*” and the “maximum tolerated dose (MTD)” value ([1]; oral twice daily, days 1–7 and 15–21 of each 28-day cycle, first-cycle DLT) was 1200 mg bid. The dose limiting toxicities (MDS) was “headache, fatigue, confusion, and vision changes”, the DLT (solid tumor) was “grade 3 fatigue” and the “Accumulation Index, median” value ([2]; AUC12h Day 5 / AUC12h Day 1, 1200 mg bid) was 1.2 and 1.23. For the same compound, the “Accumulation Index” value ([2]; AUC12h Day 5 / AUC12h Day 1, 1200 mg bid, individual subjects 4-10) was 1.23 and 0.91 and 2.40 and 1.55, the “Accumulation Index, high” value [2, 4] was 1.37 and the “Accumulation Index, low” value [2, 4] was 0.97. The “Accumulation Index, median” value [2, 4] was 1.17, the “Accumulation Index” value ([2]; AUC12h Day 5 / AUC12h Day 1, 1400 mg bid, individual subjects 1-3) was 1.37 and 0.97 and the “Cmin, high” value ([2]; Day 1, 1200 mg, plasma) was 402 ng/mL. The “Cmin, low” value ([2]; Day 1, 1200 mg, plasma) was 82 ng/mL, the “Cmin, median” value ([2]; Day 1, 1200 mg, plasma) was 166 ng/mL and the AUC12h [2, 5] was 3905 ng·h/mL. For the same compound, the Cmax [2, 5] was 804 ng/mL and 1180 ng/mL and 479 ng/mL and 2300 ng/mL, the Cmin [2, 5] was 132 ng/mL and 339 ng/mL and 166 ng/mL and 82 ng/mL and 402 ng/mL and the Tmax [2, 5] was 3.0 h. For the same compound, the “Cmin, low” value ([2]; Day 1, 1400 mg, plasma) was 145 ng/mL, the “Cmin, median” value ([2]; Day 1, 1400 mg, plasma) was 237 ng/mL and the Cmin [2, 6] was 329 ng/mL and 145 ng/mL. For the same compound, the Tmax [2, 6] was 3.2 h, the AUC12h [2, 7] was 4815 ng·h/mL and 7001 ng·h/mL and 7787 ng·h/mL and 9221 ng·h/mL and the Cmax [2, 7] was 1880 ng/mL and 2490 ng/mL and 1020 ng/mL. For the same compound, the Cmin [2, 7] was 97 ng/mL and 204 ng/mL and 234 ng/mL and 283 ng/mL and 166 ng/mL and 113 ng/mL and 101 ng/mL, the Tmax [2, 7] was 3.0 h and 3.1 h and 2.8 h and the Cmin ([2]; Day 5, 1400 mg bid, plasma, individual subjects 1-3) was 781 ng/mL and 170 ng/mL. The “tipifarnib accumulation between days 1 and 5” value ([2]; at 1200 and 1400 mg bid) was “relatively modest” and the AUC(0-t) ([2]; human, plasma, oral, 1200 mg, AUC12h, high, Day 1, 1200 mg, plasma) was 15700 ng·h/mL.
